# Measurements reported in ChEMBL document CHEMBL1135814, “Aldisine alkaloids from the Philippine sponge Stylissa massa are potent inhibitors of mitogen-activated protein kinase kinase-1 (MEK-1)” (J Med Chem, 2002).
# Assays:
# [1] = molecular target: Dual specificity mitogen-activated protein kinase kinase 1 (Homo sapiens, UniProt Q02750); experiment: Inhibition of MEK1 phosphorylation by activated human recombinant Raf
# LoVo = experiment: Inhibition of human adenocarcinoma cell line LoVo proliferation; type: functional, cell-based
# In short: (§1)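 Cells grown in RPMI 1640 with 10% fetal bovine serum, L-glutamine and penicillin/streptomycin. Compounds from 100% DMSO stocks were diluted in complete medium and applied at varying concentrations. Growth inhibition was read by sulforhodamine B staining, reported as IC50.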
# Caco-2 = experiment: Inhibition of human adenocarcinoma cell line Caco-2 proliferation; type: functional, cell-based; in short: as §1
# [2] = molecular target: Serine/threonine-protein kinase RAF and Dual specificity mitogen-activated protein kinase kinase 1 (Raf/MEK) (Homo sapiens, UniProt P04049+Q02750); experiment: Inhibition of kinase activity of Raf/MEK/ERK kinase cascade in ELISA; type: protein assay
# Sequence of Dual specificity mitogen-activated protein kinase kinase 1 (Q02750 whole entry): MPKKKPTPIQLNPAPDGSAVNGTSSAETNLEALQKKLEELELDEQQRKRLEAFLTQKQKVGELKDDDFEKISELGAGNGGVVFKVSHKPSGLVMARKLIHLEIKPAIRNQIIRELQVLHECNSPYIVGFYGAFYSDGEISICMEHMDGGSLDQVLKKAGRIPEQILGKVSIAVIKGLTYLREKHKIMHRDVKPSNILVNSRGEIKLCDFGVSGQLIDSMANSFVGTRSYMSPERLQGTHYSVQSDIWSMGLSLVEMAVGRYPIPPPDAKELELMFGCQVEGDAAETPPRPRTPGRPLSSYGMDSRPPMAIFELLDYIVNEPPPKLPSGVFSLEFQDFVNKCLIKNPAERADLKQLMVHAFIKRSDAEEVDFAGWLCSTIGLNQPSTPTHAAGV
IC50 [1] [nM],IC50 (LoVo) [nM],IC50 (Caco-2) [nM],IC50 [2] [nM],SMILES
> 2500,> 10000,> 10000,> 2500,NC(=O)c1cc(Br)c(Br)[nH]1
,> 10000,> 10000,,O=C1CCNC(=O)c2[nH]c(Br)cc21
> 2500,> 10000,> 10000,> 2500,O=C1CCNC(=O)c2[nH]ccc21 [ALDISIN]
> 2500,> 10000,> 10000,881,NC1=N/C(=C2/CCNC(=O)c3[nH]ccc32)C(=O)N1 [DEBROMOHYMENIALDISINE]
,586,> 3870,,NC1=N/C(=C2\CCNC(=O)c3[nH]c(Br)cc32)C(=O)N1
,710,> 7800,,NC1=NC(=O)/C(=C2\CCNC(=O)c3[nH]c(Br)cc32)N1 [HYMENIALDISINE]
> 2500,> 10000,> 10000,1288,Nc1nc(C2CCNC(=O)c3[nH]c(Br)c(Br)c32)c[nH]1 (stereo not drawn)
,50,> 10000,,CSCC[C@H](NC(=O)c1ccc(NC[C@@H](N)CS)cc1-c1ccccc1)C(=O)O
> 2500,> 10000,> 10000,> 2500,Nc1ncc(/C=C/CNC(=O)c2cc(Br)c(Br)[nH]2)[nH]1 [OROIDIN]
